Experimental data: ChEMBL document CHEMBL1921722, “In vitro and in vivo evaluation of select kahalalide F analogs with antitumor and antifungal activities” (Bioorg Med Chem, 2011)
≈ marks a conversion by molar mass, not a printed value.

Columns and labels:
OVCAR-3 = assay: Cytotoxicity against human OVCAR3 cells assessed as cell growth at 800 nM by sulforhodamine B assay relative to control; assay type: functional; settings: read-out: Activity
PC-3 [1] = assay: Cytotoxicity against human PC3 cells assessed as cell growth at 800 nM by sulforhodamine B assay relative to control; assay type: functional; settings: read-out: Activity
HL-60(TB) = assay: Cytotoxicity against human HL-60(TB) cells assessed as cell growth at 80 nM by sulforhodamine B assay relative to control; assay type: functional; settings: read-out: Activity
NCI/ADR-RES = assay: Cytotoxicity against human NCI/ADR-RES cells assessed as cell growth at 80 uM by sulforhodamine B assay relative to control; assay type: functional; settings: read-out: Activity
UACC-257 [2] = assay: Cytotoxicity against human UACC257 cells assessed as cell growth at 80 nM by sulforhodamine B assay relative to control; assay type: functional; settings: read-out: Activity
SF-268 [3] = assay: Cytotoxicity against human SF268 cells assessed as cell growth at 8 nM by sulforhodamine B assay relative to control; assay type: functional; settings: read-out: Activity
Aspergillus fumigatus = assay: Antimicrobial activity against Aspergillus fumigatus ATCC 90906 by CLSI method; assay type: functional, organism-based
K562 = assay: Cytotoxicity against human K562 cells assessed as cell growth at 8 nM by sulforhodamine B assay relative to control; assay type: functional; settings: read-out: Activity
DU-145 [4] = assay: Cytotoxicity against human DU145 cells assessed as cell growth at 800 nM by sulforhodamine B assay relative to control; assay type: functional; settings: read-out: Activity
A498 = assay: Cytotoxicity against human A498 cells assessed as cell growth at 80 nM by sulforhodamine B assay relative to control; assay type: functional; settings: read-out: Activity
Method in brief: (§1)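 Run at NCI in the DTP 60-cell-line human tumor panel by standard procedure. Compounds were first screened at a single concentration, then tested at five tenfold-spaced concentrations. GI50 is the concentration reducing treated-cell growth to half that of untreated controls; TGI is the concentration completely halting growth.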

NCI-H460 [5] = assay: Cytotoxicity against human NCI-H460 cells assessed as cell growth at 800 nM by sulforhodamine B assay relative to control; assay type: functional; settings: read-out: Activity
OVCAR-5 [6] = assay: Cytotoxicity against human OVCAR5 cells assessed as cell growth at 80 uM by sulforhodamine B assay relative to control; assay type: functional; settings: read-out: Activity
MDA-MB-231 = assay: Cytotoxicity against human MDA-MB-231 cells assessed as cell growth at 8 uM by sulforhodamine B assay relative to control; assay type: functional; settings: read-out: Activity
HCT-15 = assay: Cytotoxicity against human HCT15 cells assessed as cell growth at 80 nM by sulforhodamine B assay relative to control; assay type: functional; settings: read-out: Activity
SF-295 = assay: Cytotoxicity against human SF295 cells assessed as cell growth at 8 nM by sulforhodamine B assay relative to control; assay type: functional; settings: read-out: Activity
HCC 2998 = assay: Cytotoxicity against human HCC2998 cells assessed as cell growth at 80 nM by sulforhodamine B assay relative to control; assay type: functional; settings: read-out: Activity
T47D = assay: Cytotoxicity against human T47D cells assessed as cell growth at 800 nM by sulforhodamine B assay relative to control; assay type: functional; settings: read-out: Activity
UACC-257 [7] = assay: Cytotoxicity against human UACC257 cells assessed as cell growth at 800 nM by sulforhodamine B assay relative to control; assay type: functional; settings: read-out: Activity
OVCAR-5 [8] = assay: Cytotoxicity against human OVCAR5 cells assessed as cell growth at 8 nM by sulforhodamine B assay relative to control; assay type: functional; settings: read-out: Activity
M14 [9] = assay: Cytotoxicity against human M14 cells assessed as cell growth at 8 nM by sulforhodamine B assay relative to control; assay type: functional; settings: read-out: Activity
NCI-H23 = assay: Cytotoxicity against human NCI-H23 cells assessed as cell growth at 80 uM by sulforhodamine B assay relative to control; assay type: functional; settings: read-out: Activity
NCI-H226 [10] = assay: Cytotoxicity against human NCI-H226 cells assessed as cell growth at 800 nM by sulforhodamine B assay relative to control; assay type: functional; settings: read-out: Activity
DU-145 [11] = assay: Cytotoxicity against human DU145 cells assessed as cell growth at 80 uM by sulforhodamine B assay relative to control; assay type: functional; settings: read-out: Activity
NCI-H226 [12] = assay: Cytotoxicity against human NCI-H226 cells by sulforhodamine B assay; assay type: functional
Method in brief: (§2)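 NCI Developmental Therapeutics Program 60-cell-line human tumor panel screen, run at NCI. A single-concentration pre-screen was followed by a five-concentration dose-response in 10-fold steps. GI50 is the concentration that reduces growth of treated cells to half that of untreated control cells. TGI is the concentration that completely halts growth.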

NCI-H460 [13] = assay: Cytotoxicity against human NCI-H460 cells assessed as cell growth at 8 nM by sulforhodamine B assay relative to control; assay type: functional; settings: read-out: Activity
OVCAR-4 = assay: Cytotoxicity against human OVCAR4 cells assessed as cell growth at 8 uM by sulforhodamine B assay relative to control; assay type: functional; settings: read-out: Activity
A549 = assay: Cytotoxicity against human A549 cells assessed as cell growth at 80 uM by sulforhodamine B assay relative to control; assay type: functional; settings: read-out: Activity; method in brief: as §1
M14 [14] = assay: Cytotoxicity against human M14 cells assessed as cell growth at 8 uM by sulforhodamine B assay relative to control; assay type: functional; settings: read-out: Activity
OVCAR-8 = assay: Cytotoxicity against human OVCAR8 cells assessed as cell growth at 8 nM by sulforhodamine B assay relative to control; assay type: functional; settings: read-out: Activity
RPMI-8226 = assay: Cytotoxicity against human RPMI8226 cells assessed as cell growth at 800 nM by sulforhodamine B assay relative to control; assay type: functional; settings: read-out: Activity
PC-3 [15] = assay: Cytotoxicity against human PC3 cells by sulforhodamine B assay; assay type: functional; method in brief: as §2
Malme-3M = assay: Cytotoxicity against human MALME-3M cells assessed as cell growth at 800 nM by sulforhodamine B assay relative to control; assay type: functional; settings: read-out: Activity
SN12C = assay: Cytotoxicity against human SN12C cells assessed as cell growth at 800 nM by sulforhodamine B assay relative to control; assay type: functional; settings: read-out: Activity
SK-MEL-5 = assay: Cytotoxicity against human SK-MEL-5 cells assessed as cell growth at 8 nM by sulforhodamine B assay relative to control; assay type: functional; settings: read-out: Activity
MOLT-4 = assay: Cytotoxicity against human MOLT4 cells assessed as cell growth at 80 uM by sulforhodamine B assay relative to control; assay type: functional; settings: read-out: Activity
KM12 = assay: Cytotoxicity against human KM12 cells assessed as cell growth at 8 nM by sulforhodamine B assay relative to control; assay type: functional; settings: read-out: Activity
UACC-62 = assay: Cytotoxicity against human UACC62 cells assessed as cell growth at 8 uM by sulforhodamine B assay relative to control; assay type: functional; settings: read-out: Activity
HCT-116 = assay: Cytotoxicity against human HCT116 cells assessed as cell growth at 80 nM by sulforhodamine B assay relative to control; assay type: functional; settings: read-out: Activity
HT-29 = assay: Cytotoxicity against human HT-29 cells assessed as cell growth at 80 nM by sulforhodamine B assay relative to control; assay type: functional; settings: read-out: Activity
SF-268 [16] = assay: Cytotoxicity against human SF268 cells assessed as cell growth at 80 nM by sulforhodamine B assay relative to control; assay type: functional; settings: read-out: Activity
TK-10 = assay: Cytotoxicity against human TK10 cells assessed as cell growth at 80 uM by sulforhodamine B assay relative to control; assay type: functional; settings: read-out: Activity
SK-OV-3 = assay: Cytotoxicity against human SKOV3 cells assessed as cell growth at 800 nM by sulforhodamine B assay relative to control; assay type: functional; settings: read-out: Activity

C/C=C1\NC(=O)[C@H](Cc2ccccc2)NC(=O)[C@@H](C(C)C)NC(=O)[C@@H]([C@@H](C)CC)NC(=O)[C@H](NC(=O)[C@H](NC(=O)[C@H](CCCNCc2ccc(N3CCOCC3)cc2)NC(=O)[C@H]2CCCN2C(=O)[C@H](NC(=O)[C@@H](NC(=O)[C@@H](NC(=O)[C@H](NC(=O)CCCC(C)C)C(C)C)[C@@H](C)O)C(C)C)C(C)C)[C@@H](C)CC)[C@@H](C)OC(=O)[C@H](C(C)C)NC1=O
growth at 0.8 µM (OVCAR-3): 46%
growth at 0.8 µM (PC-3 [1]): -51%
growth at 0.08 µM (HL-60(TB)): 96%
growth at 80 µM (NCI/ADR-RES): -58%
growth at 0.08 µM (UACC-257 [2]): 103%
growth at 0.008 µM (SF-268 [3]): 98%
IC50 (Aspergillus fumigatus): 5000 nM
MFC (Aspergillus fumigatus): 20 µM (≈ 33.1 µg/mL)
MIC (Aspergillus fumigatus): 10 µM (≈ 16.5 µg/mL)
growth at 0.008 µM (K562): 103%
growth at 0.8 µM (DU-145 [4]): -77%
growth at 0.08 µM (A498): 110%
growth at 0.8 µM (NCI-H460 [5]): 104%
growth at 80 µM (OVCAR-5 [6]): -47%
growth at 8 µM (MDA-MB-231): 20%
growth at 0.08 µM (HCT-15): 107%
growth at 0.008 µM (SF-295): 107%
growth at 0.08 µM (HCC 2998): 98%
growth at 0.8 µM (T47D): -23%
growth at 0.8 µM (UACC-257 [7]): 93%
growth at 0.008 µM (OVCAR-5 [8]): 97%
growth at 0.008 µM (M14 [9]): 99%
growth at 80 µM (NCI-H23): -85%
growth at 0.8 µM (NCI-H226 [10]): 104%
growth at 80 µM (DU-145 [11]): -73%
GI50 (NCI-H226 [12]): 1660 nM
TGI (NCI-H226 [12]; read-out: pTGI (converted)): 3390 nM
growth at 0.008 µM (NCI-H460 [13]): 99%
growth at 8 µM (OVCAR-4): -59%
growth at 80 µM (A549): 4%
growth at 8 µM (M14 [14]): -89%
growth at 0.008 µM (OVCAR-8): 99%
growth at 0.8 µM (RPMI-8226): 76%
LC50 (PC-3 [15]): 741 nM
GI50 (PC-3 [15]; read-out: GI50): 156 nM
TGI (PC-3 [15]; read-out: TGI): 340 nM
GI50 (PC-3 [15]; read-out: pGI50 (converted)): 155 nM
TGI (PC-3 [15]; read-out: pTGI (converted)): 339 nM
growth at 0.8 µM (Malme-3M): 117%
growth at 0.8 µM (SN12C): 86%
growth at 0.008 µM (SK-MEL-5): 105%
growth at 80 µM (MOLT-4): 7%
growth at 0.008 µM (KM12): 106%
growth at 8 µM (UACC-62): -100%
growth at 0.08 µM (HCT-116): 100%
growth at 0.08 µM (HT-29): 93%
growth at 0.08 µM (SF-268 [16]): 103%
growth at 80 µM (TK-10): -56%
growth at 0.8 µM (SK-OV-3): -35%
